Compound activity as filed in PubChem.
JNK3 inh = JNK3 (human) kinase inhibition. P53779. purified JNK3 kinase activity, HTS. inhibition, % at 8 µM. hit rate 0.61% among 60,000; in the data active = inhibition above about 17%;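 also: 0% = DMSO and 100% = reference inhibitor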
RORa activator = activators of human nuclear receptor RORA; hit rate 1.5% among 65,000; P35398; activation, % at 10 µM; CHO-K1 Gal4-RORA LBD luciferase reporter, luminescence; percent increase over mock-subtracted basal signal;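 active = activation above the mean of all tested compounds plus 3 SD, cut at about 49% in these data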;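 also: 0% = DMSO-treated RORA cells and 100% = added signal equal to DMSO minus mock-transfected cells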
MT1-MMP txn act = activates MT1-MMP transcription; hit rate 0.16% among 86,000; HT1080 MT1-MMP promoter luciferase reporter, luminescence, overnight; hits give high values; activation factor at 10 µM;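 active = activation factor of at least 2 for MT1-MMP transcription at 10 µM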
SF-1 act = SF-1 (human) activation. hit rate 1.9% among 65,000. CHO-K1 Gal4-SF-1 LBD luciferase reporter; % increase over DMSO SF-1-specific signal. Q13285. activation, % at 10 µM;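 active = activation above the mean activation of all tested compounds plus 3 SD, cut at about 50% in these data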
Target sequence (Q13285 whole entry, looked up, the tested form may be a part): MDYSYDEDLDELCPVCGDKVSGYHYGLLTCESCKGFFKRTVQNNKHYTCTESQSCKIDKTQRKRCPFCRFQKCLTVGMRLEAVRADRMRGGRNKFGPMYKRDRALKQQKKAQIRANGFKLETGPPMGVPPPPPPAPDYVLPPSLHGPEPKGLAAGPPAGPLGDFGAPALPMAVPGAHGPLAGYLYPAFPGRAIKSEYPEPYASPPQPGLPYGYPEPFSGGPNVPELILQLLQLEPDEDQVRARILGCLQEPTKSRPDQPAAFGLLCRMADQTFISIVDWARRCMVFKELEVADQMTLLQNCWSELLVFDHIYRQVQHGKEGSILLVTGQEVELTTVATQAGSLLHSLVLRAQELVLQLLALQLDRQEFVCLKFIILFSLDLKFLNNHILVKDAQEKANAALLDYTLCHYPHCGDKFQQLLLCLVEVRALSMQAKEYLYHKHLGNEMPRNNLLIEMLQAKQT
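Test system: CHO-K1 cells with Gal4–hSF-1 LBD chimera plus Gal4-driven luciferase; Input: 4,000 cells/well; Compound: 10 µM only; Times: 20 h compound treatment, 37 °C; Measured by: steady-glow luciferase luminescence, read after 15 min reagent incubation; Measure: percent activation versus DMSO; Control set: DMSO and mock-transfected background; Replicates: one test per compound.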
Numbers without * were called inactive; . = no result given. Only some compounds are listed: those with a hit (about 2.3% of all), similar ones and a draw of the others.

SMILES	JNK3 inh	RORa activator	MT1-MMP txn act	SF-1 act
Cc1oc2cc(O)cc(O)c2c(=O)c1-c1ccc2c(c1)OCCCO2	-6.8	58.5*	1.4	50.3*
Cc1nc(NCc2ccco2)c(C#N)c2c1COC(C)(C)C2	30.9*	-6.0	1	2.0
Cc1ccccc1-c1nnc(SCc2ccccc2F)o1	1.1	75.2*	1.4	90.5*
Cc1ccc(-c2noc(CCC(=O)N(C)c3ccccc3C)n2)cc1	4.1	-19.4	1.4	-15.7
c1ccc(-c2n[nH]c(-c3ccccn3)n2)nc1	2.0	23.9	1.2	78.5*
O=C(Nc1cnc2ccccc2c1)c1ccncc1	1.1	73.7*	1.1	29.6
Nc1ccc(-c2nc3ccccc3[nH]2)cc1	-20.2	38.2	0.9	56.0*
Cc1sc2c(c1C)CN(Cc1ccco1)CN2C(=O)c1ccccc1	-3.4	20.0	2.1*	22.4
N#Cc1c(NC(=O)c2ccccc2)sc2c1CCCCC2	.	.	0.7	.
Cc1nn(-c2ccccc2)c2c1C(O)n1c(nc3ccccc31)S2 (stereo not drawn)	18.6*	16.8	1.1	14.3
CCOc1ccc2nc(N3CCC(C(=O)Nc4nnc(CC)s4)CC3)sc2c1	-5.8	46.2	1.3	67.1*
CCOCCn1c(=O)c2c(nc3n2CCN3c2ccc(CC)cc2)n(C)c1=O	-4.1	-4.7	1.1	-24.3
Cc1cc(C(=O)Nc2sc3c(c2C#N)CCC3)no1	-1.9	60.3*	1.2	115.6*
CN(C)C(=O)CSc1nnc2sc3ccccc3n12	1.9	-2.4	1.1	4.5
CCN(CC)CC(=O)Nc1nc(-c2ccc(Cl)cc2)cs1	.	.	1.2	.
O=C(O)CCn1c(=O)[nH]c2ccccc2c1=O	0.0	-11.4	1.1	-3.9
C[Si](C)(C)C#Cc1ccccc1NC(=S)Nc1ccccc1	.	.	1.1	.
O=C(CSc1nnc(-c2cccs2)o1)c1cccs1	4.3	27.0	1.9	97.6*
CN(C(=O)CSc1nc(-c2ccccc2)cn1N)C(c1ccccc1)c1ccccc1	.	.	1.1	.
CCCCN(CCCNC(=O)C1CCN(S(=O)(=O)CC)CC1)c1ccccc1	-1.5	16.2	1	1.3
CCOC(=O)c1snc(C(=O)NC2CCCCC2)c1N	-1.5	56.8*	1.5	105.9*
Brc1ccc(-c2nc(-c3cccnc3)no2)o1	0.6	28.1	1.4	66.4*
COc1ccc(OC)c(C(=O)c2coc3ccc(O)cc23)c1	18.4*	17.8	1.2	17.2
Fc1cccc(CSc2nc3ccncc3[nH]2)c1	1.8	25.1	1.3	50.9*
CC(=O)N1[C@H](Cc2ccccc2)C=C[C@]1(C)C(=O)O	.	.	1.1	.
SMILES	JNK3 inh	RORa activator	MT1-MMP txn act	SF-1 act
Cc1ccc(-c2noc(-c3ccccc3Br)n2)cc1	-7.0	36.7	0.8	18.8
CCN(CC)S(=O)(=O)c1cc(C(=O)Nc2ccc(Cl)cn2)ccc1C	7.1	46.7	0.9	61.3*
CCOC(=O)c1[nH]c(C)c(C(=O)OCC)c1C	3.0	24.4	1.2	33.6
Cc1ccc(C(C(=O)NC2CCCCC2)N2CCN(C(=O)c3ccco3)CC2)cc1 (stereo not drawn)	.	.	1.1	.
OC1CCN(c2c3c(nc4cc(-c5ccc(Cl)cc5)nn24)CCC3)CC1	.	.	1.3	.
CC(C)(c1ccccc1)c1ccc(OCCn2cnc3ccccc3c2=O)cc1	.	.	1	.
O=C1CC(c2cccs2)Cc2nc(NCC3CCCO3)ncc21 (stereo not drawn)	-4.6	16.4	1.2	-5.2
O=C(Nc1ccc(Br)c(Cl)c1)c1ccco1	4.1	76.0*	1.5	91.6*
COCc1nnc(NC(=O)c2cccs2)s1	-6.1	25.8	.	18.3
CCc1ccc(C2(O)CC(C(F)(F)F)=NN2C(=O)Cc2ccc([N+](=O)[O-])cc2)cc1 (stereo not drawn)	.	.	2*	.
O=C(Nc1nnc(C(F)(F)F)s1)c1cccnc1	-2.1	65.8*	1.2	59.7*
Cc1nc2nc(-c3ccc(Cl)cc3)nn2c(C)c1Cl	.	.	1.7	.
Cc1nn(C)cc1CNC(=O)c1cnn2c(C(F)F)cc(C3CC3)nc12	33.5*	-14.9	1.1	2.2
CCOc1ccc(C2C=C(c3ccccc3)Nc3nnnn32)cc1 (stereo not drawn)	1.0	56.5*	1.5	41.2
Cc1ccc2nc(-c3cccnc3)oc2c1	6.1	49.7*	1.4	32.9
COc1ccc(S(=O)(=O)Cc2ccc(C(=O)N3CCN(c4cccc(C)c4)C(C)C3)o2)cc1 (stereo not drawn)	-1.3	54.6*	0.5	28.3
COCCN=C1OC(=O)N2C(=O)C3=C4[C@@H](C[C@H]5C(=O)N(CC(=O)OC)C(=O)[C@H]5[C@H]4[C@@]12Cc1ccccc1)[C@H]1C(=O)N(CC(=O)OC)C(=O)[C@H]1[C@H]3C	.	.	1.2	.
